Assay results: ChEMBL document CHEMBL4433203, “Design, synthesis, and evaluation of isoflavone analogs as multifunctional agents for the treatment of Alzheimer's disease” (Eur J Med Chem, 2019)
Activity calls are given as the source filed them. The calls are words filed in the database; no cut-off is given here.

Assays:
[1] = tested on: BV-2; experiment: Antiinflammatory activity in mouse BV2 cells assessed as reduction in LPS-induced TNF-alpha production at 10 uM pretreated for 1 hr followed by LPS challenge and measured after 24 hrs by ELISA assay; format: functional, cell-based
[2] = tested on: SH-SY5Y; experiment: Neuroprotective activity against copper-induced cytotoxicity in human SH-SY5Y cells expressing APP Swedish mutant assessed as increase in cell viability at 10 uM pre-incubated for 2 hrs followed by copper addition and measured after 24 hrs by MTT assay; format: functional, cell-based
[3] = Cmax in ICR mouse at 30 mg/kg, po measured upto 48 hrs by LCMS/MS method; format: ADME, organism-based; parameters: dose 30 mg/kg, route oral; settings: in vivo
[4] = AUC (0 to t) in ICR mouse at 30 mg/kg, po measured upto 48 hrs by LCMS/MS method; format: ADME, organism-based; parameters: time < 48 hr, dose 30 mg/kg, route oral; settings: in vivo
[5] = molecular target: Cholinesterase (Mus musculus, UniProt Q03311); experiment: Inhibition of mouse plasma BuChE using S-butyrylacetylthiocholine iodide as substrate measured after 30 mins by Ellman's method relative to control; settings: read-out: IC50
[6] = tested on: BuChE; experiment: Selectivity index, ratio of CC50 for human SH-SY5Y cells IC50 for mouse plasma BuChE; format: toxicity
Outline: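 SI is CC50 in SH-SY5Y divided by BuChE IC50. […] For IC50, mouse plasma BuChE was preincubated 30 min at 37 °C with DTNB and compound in 0.05 M PBS pH 8.0. Butyrylthiocholine iodide was added and A412 read; IC50 taken from log concentration–inhibition curves.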

[7] = Acute toxicity ICR mouse assessed as effect on body weight change at 0 to 1000 mg/kg, po measured up to 14 days; format: organism-based; settings: in vivo, 336 h
Outline: (§1)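 Male ICR mice (22 days, 20–22 g), n = 5 per group, chow and water ad libitum, 12 h light/dark cycle. Single oral dose of 0, 100, 200, 500 or 1000 mg/kg in 0.5% CMC-Na. Observed continuously for the first 4 h, intermittently over the next 24 h, then occasionally to 14 days. Euthanized on day 14.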

[8] = Acute toxicity ICR mouse assessed as effect on eating behavior at 0 to 1000 mg/kg, po measured up to 14 days; format: organism-based; settings: in vivo, 336 h; outline: as §1
[9] = AUC (0 to infinity) in ICR mouse at 30 mg/kg, po measured upto 48 hrs by LCMS/MS method; format: ADME, organism-based; parameters: dose 30 mg/kg, time infinity, route oral; settings: in vivo
[10] = Plasma concentration in ICR mouse at 30 mg/kg, po measured after 40 mins by LCMS/MS method; format: ADME, organism-based
Outline: (§2)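 ICR mice got a single oral dose of 30 mg/kg. At 40 min they were sacrificed and plasma and brain collected. Compound in both was quantified by LC-MS/MS. Log BB is the log of the brain-to-blood concentration ratio. Methods state n = 5, table footnote n = 6. Mean ± SEM.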

[11] = Tmax in ICR mouse at 30 mg/kg, po measured upto 48 hrs by LCMS/MS method; format: ADME, organism-based; settings: in vivo
[12] = tested on: BV-2; experiment: Antiinflammatory activity in mouse BV2 cells assessed as reduction in LPS-induced IL-6 production at 10 uM pretreated for 1 hr followed by LPS challenge and measured after 24 hrs by ELISA assay; format: functional, cell-based
[13] = molecular target: T1, Acetylcholinesterase (Mus musculus) (UniProt P21836); settings: at 10 µM
T1 sequence (whole entry): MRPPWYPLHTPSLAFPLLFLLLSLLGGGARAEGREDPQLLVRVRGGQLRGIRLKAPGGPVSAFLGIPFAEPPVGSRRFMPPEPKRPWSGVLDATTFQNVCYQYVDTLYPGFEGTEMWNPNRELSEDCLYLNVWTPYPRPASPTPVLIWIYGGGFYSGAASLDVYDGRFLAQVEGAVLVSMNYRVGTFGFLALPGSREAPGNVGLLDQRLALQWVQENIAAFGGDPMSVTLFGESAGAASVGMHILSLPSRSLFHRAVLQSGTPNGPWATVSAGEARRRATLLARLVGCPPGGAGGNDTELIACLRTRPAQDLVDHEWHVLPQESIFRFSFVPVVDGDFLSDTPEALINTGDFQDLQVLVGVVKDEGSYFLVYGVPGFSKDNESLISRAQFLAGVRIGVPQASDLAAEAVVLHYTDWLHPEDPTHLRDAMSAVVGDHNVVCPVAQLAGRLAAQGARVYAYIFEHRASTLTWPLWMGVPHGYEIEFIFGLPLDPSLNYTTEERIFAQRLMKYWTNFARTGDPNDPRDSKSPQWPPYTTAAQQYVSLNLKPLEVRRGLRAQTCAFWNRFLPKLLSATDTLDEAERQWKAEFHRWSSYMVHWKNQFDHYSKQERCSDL

[14] = tested on: Mus musculus; experiment: Effect on latency time in ICR mouse model of scopolamine-induced cognitive deficit during training stage at 10 to 30 mg/kg, po treated for 1 hr followed by scopolamine challenge for 30 mins by step-down passive avoidance test; format: ADME, organism-based; settings: in vivo
Outline: (§3)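 ICR mice, six weeks old, 18-22 g, either sex, n = 15/group. […] Step-down test used foot shock of 20 V, 0.5 mA, 2 s, with a training trial and a test 24 h later. Read-outs were latency to first step-down and number of shocks in 5 min. Mean ± SEM.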

[15] = Cmax in ICR mouse brain at 30 mg/kg, po measured after 40 mins by LCMS/MS method; format: ADME, organism-based; parameters: dose 30 mg/kg, route oral; outline: as §2
[16] = Antioxidant activity assessed as AAPH radical scavenging activity preincubated for 15 mins with fluorescein before AAPH addition and recorded every 2 mins for 160 mins by ORAC-FL assay; format: functional
Outline: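 ORAC-FL assay in 75 mM PBS, pH 7.4. Compound was preincubated with fluorescein (20 nM final) for 15 min at 37 °C, then AAPH (18 mM final) was added. Fluorescence (ex 460/em 520 nm) was read every 2 min for 160 min. Net area under the decay curve, blank-normalized, is expressed as µM Trolox equivalents per µM compound. Duplicates, ≥3 independent assays.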

[17] = molecular target: T2, Acetylcholinesterase (Mus musculus, UniProt P21836); experiment: Inhibition of mouse brain AChE using acetylthiocholine iodide as substrate measured after 30 mins by Ellman's method; settings: read-out: IC50
T2 sequence (P21836 whole entry): T1 sequence (whole entry)

[18] = Acute toxicity ICR mouse assessed as induction of macroscopic abnormalities in kidney at 0 to 1000 mg/kg, po measured after 14 da; format: organism-based; settings: in vivo; outline: as §1
[19] = Cytotoxicity in human SH-SY5Y cells assessed as reduction in cell viability after 72 hrs incubation by MTT assay; settings: SH-SY5Y cells
[20] = tested on: Mus musculus; experiment: Antialzheimer activity in ICR mouse model of scopolamine-induced cognitive deficit assessed as reduction scopolamine-induced error times at 10 to 30 mg/kg, po treated for 1 hr followed by scopolamine challenge for 30 mins by step-down passive avoidance test; format: functional, organism-based; outline: as §3
[21] = molecular target: Histamine H3 receptor (Homo sapiens, UniProt Q9Y5N1); experiment: Inhibition of human H3R expressed in methylhistamine-induced human H3-bla U2OS cells at 10 uM incubated for 30 mins by beta-lactamase complementation technology relative to control; format: cell-based
[22] = Acute toxicity ICR mouse assessed as induction of abnormal behavior at 0 to 1000 mg/kg, po measured up to 14 days; format: organism-based; settings: in vivo, 336 h; outline: as §1
[23] = Acute toxicity ICR mouse assessed as induction of macroscopic abnormalities in heart at 0 to 1000 mg/kg, po measured after 14 days; format: organism-based; settings: in vivo, 336 h; outline: as §1

Sequence of Cholinesterase (Q03311 whole entry): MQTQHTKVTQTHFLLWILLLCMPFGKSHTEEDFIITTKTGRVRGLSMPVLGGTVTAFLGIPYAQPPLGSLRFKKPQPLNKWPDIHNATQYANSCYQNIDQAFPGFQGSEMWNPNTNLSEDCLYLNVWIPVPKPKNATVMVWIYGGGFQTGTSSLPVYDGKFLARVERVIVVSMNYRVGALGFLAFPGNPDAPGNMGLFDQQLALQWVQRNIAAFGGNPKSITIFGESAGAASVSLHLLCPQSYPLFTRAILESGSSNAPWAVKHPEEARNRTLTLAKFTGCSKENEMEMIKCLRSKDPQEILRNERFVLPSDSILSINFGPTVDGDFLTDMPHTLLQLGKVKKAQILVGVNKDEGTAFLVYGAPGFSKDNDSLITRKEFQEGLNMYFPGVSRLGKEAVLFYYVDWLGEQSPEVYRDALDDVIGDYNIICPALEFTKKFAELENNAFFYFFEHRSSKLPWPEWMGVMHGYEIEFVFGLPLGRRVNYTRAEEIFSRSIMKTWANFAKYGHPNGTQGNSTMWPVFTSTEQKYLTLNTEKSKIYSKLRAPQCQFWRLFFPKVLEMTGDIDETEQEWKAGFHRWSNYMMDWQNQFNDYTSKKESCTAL
Sequence of Histamine H3 receptor (Q9Y5N1 whole entry): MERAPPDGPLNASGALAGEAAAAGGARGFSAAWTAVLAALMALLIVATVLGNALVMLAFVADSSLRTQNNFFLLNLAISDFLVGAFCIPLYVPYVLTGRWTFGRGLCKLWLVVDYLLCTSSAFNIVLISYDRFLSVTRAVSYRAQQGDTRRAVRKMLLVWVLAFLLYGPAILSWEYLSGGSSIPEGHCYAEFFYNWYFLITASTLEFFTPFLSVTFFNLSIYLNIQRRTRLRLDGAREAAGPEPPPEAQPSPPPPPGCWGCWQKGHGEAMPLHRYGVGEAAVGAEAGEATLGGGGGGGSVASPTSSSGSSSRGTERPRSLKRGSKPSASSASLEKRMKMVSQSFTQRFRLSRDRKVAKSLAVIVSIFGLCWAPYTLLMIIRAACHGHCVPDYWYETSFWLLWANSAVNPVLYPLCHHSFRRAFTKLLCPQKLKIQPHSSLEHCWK

With CCN(C)CCCCOc1ccc2c(=O)c(-c3ccc(OCCN4CCCCC4)cc3)coc2c1 as the compound, how does the Activity [1] read?
Its Activity is “Active”.

And the Activity [2]?
Its Activity is “Active”.

What about the Cmax [3] of the same compound?
Its Cmax is 52 ng/mL.

And the AUC(0-t) at 48 h [4]?
The AUC(0-t) at 48 h was 325 ng·h/mL.

And the IC50 [5]?
Its IC50 is 2.89 µM.

What about the selectivity ratio [6] of the same compound?
Its selectivity ratio is greater than 34.6.

What about the Activity [7] of the same compound?
Its Activity is “Non-Toxic”.

What about the Activity [8] of the same compound?
The Activity was “Non-Toxic”.

And the AUC(0-inf) [9]?
Its AUC(0-inf) is 352 ng·h/mL.

And the concentration at 40 min [10]?
Its concentration at 40 min is 47.2 ng/mL.

And the Tmax [11]?
Its Tmax is 39 min.

And the Activity [12]?
Its Activity is “Active”.

What about the inhibition [13] of the same compound?
Its inhibition is 92.8%.

What about the Activity [14] of the same compound?
The Activity was “Non-Toxic”.

And the Cmax [15]?
Its Cmax is 762 ng/mL.

What about the Activity [16] of the same compound?
The Activity was 0.01 equiv/µM.

What about the IC50 [17] of the same compound?
Its IC50 is 0.081 µM.

What about the Activity [18] of the same compound?
The Activity was “Non-Toxic”.

And the CC50 at 72 h [19]?
Its CC50 at 72 h is greater than 100 µM.

What about the Activity [20] of the same compound?
The Activity was “Dose-dependent effect”.

And the inhibition [21]?
Its inhibition is 75.2%.

And the Activity [22]?
Its Activity is “Non-Toxic”.

And the Activity [23]?
The Activity was “Non-Toxic”.
